Experimental data as given in ChEMBL document CHEMBL5247671, “Design and Synthesis of Pyrazole-Based Macrocyclic Kinase Inhibitors Targeting BMPR2” (ACS Med Chem Lett, 2023).

Experiments:
[1] = target: T1, Glycogen synthase kinase-3 beta (Homo sapiens, UniProt P49841); experiment: Inhibition of N-terminal NanoLuc-fused full length lysed GSK3B (unknown origin) transfected in HEK293T cells incubated for 2 hrs in presence of tracer K8 by NanoBRET assay; format: cell-based
Method in brief: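 GSK3B NanoBRET run in the lysed mode, with cells permeabilized by digitonin to bypass compound cell penetration. EC50 values were derived from tracer displacement.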
Target sequence in this assay (P49841 whole entry, the tested form may be a part): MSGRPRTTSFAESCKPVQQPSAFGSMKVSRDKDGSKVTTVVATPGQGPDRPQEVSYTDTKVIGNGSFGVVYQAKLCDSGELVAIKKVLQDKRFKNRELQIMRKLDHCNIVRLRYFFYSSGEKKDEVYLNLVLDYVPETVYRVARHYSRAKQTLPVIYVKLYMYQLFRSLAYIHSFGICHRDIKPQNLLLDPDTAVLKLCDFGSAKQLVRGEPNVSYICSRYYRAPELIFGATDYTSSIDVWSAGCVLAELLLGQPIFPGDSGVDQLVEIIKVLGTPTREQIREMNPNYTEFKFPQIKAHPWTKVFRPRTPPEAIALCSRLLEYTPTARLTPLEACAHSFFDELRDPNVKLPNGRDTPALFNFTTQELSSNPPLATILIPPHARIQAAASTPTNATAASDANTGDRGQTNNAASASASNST

[2] = target: Cyclin-dependent kinase 2 (Homo sapiens) (UniProt P24941); experiment: Binding affinity to recombinant CDK2 (unknown origin) assessed as change in melting temperature at 10 uM by DSF assay
Method in brief: (§1)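 Differential scanning fluorimetry on an in-house panel of 90 recombinant kinases. Stabilization is read as the shift in melting temperature (ΔTm) relative to ligand-free protein. Staurosporine served as the positive control, and binding was also compared against its ΔTm.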

[3] = target: T1, Glycogen synthase kinase-3 beta; experiment: Inhibition of recombinant GSK3B (unknown origin) at 10 uM by DSF assay relative to staurosporine; method in brief: as §1
Target sequence in this assay (P49841 whole entry, looked up, the tested form may be a part): as the sequence (P49841 whole entry, the tested form may be a part) above

[4] = target: T2, MAP/microtubule affinity-regulating kinase 4 (Homo sapiens) (UniProt Q96L34); experiment: Inhibition of recombinant MARK4 (unknown origin) at 10 uM by DSF assay relative to staurosporine; method in brief: as §1
T2 sequence (whole entry): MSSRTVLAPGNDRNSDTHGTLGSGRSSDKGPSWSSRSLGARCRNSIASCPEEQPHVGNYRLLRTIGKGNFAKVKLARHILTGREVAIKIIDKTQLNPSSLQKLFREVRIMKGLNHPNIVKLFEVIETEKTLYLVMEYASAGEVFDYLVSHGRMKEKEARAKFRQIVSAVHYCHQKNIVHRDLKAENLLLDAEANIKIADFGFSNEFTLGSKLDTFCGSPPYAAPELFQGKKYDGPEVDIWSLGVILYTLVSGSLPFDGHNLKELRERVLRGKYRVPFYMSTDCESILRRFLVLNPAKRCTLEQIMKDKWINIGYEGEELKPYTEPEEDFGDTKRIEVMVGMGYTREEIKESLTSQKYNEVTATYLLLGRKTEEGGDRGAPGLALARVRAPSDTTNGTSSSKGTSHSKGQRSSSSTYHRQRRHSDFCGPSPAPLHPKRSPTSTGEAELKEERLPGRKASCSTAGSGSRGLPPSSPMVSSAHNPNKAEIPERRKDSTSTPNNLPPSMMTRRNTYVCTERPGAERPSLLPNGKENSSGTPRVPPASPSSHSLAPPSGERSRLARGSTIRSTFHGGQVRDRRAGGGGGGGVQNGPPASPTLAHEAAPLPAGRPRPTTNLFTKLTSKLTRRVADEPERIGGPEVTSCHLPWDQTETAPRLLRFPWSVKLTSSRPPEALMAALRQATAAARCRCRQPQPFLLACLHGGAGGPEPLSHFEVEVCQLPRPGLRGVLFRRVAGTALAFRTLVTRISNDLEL

[5] = target: T3, Mitogen-activated protein kinase 15 (Homo sapiens) (UniProt Q8TD08); experiment: Inhibition of recombinant MAPK15 (unknown origin) at 10 uM by DSF assay relative to staurosporine; method in brief: as §1
T3 sequence (whole entry): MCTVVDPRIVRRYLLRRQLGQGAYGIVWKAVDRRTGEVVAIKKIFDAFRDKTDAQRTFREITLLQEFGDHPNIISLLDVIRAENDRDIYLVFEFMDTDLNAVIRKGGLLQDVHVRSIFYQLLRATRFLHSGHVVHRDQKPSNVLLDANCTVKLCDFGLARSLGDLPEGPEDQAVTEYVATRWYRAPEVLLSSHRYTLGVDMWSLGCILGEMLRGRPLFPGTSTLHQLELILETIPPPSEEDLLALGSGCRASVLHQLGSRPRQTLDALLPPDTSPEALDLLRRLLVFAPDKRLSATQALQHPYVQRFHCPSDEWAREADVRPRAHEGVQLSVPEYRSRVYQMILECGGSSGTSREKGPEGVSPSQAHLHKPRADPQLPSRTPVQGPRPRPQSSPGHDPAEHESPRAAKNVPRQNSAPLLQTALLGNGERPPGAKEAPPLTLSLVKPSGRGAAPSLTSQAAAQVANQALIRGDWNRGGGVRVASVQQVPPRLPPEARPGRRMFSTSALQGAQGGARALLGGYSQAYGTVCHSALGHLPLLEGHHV

[6] = target: T4, Bone morphogenetic protein receptor type-2 (Homo sapiens) (UniProt Q13873); experiment: Inhibition of BMPR2 (unknown origin) assessed as residual activity at 1 uM by Kinomescan assay relative to staurosporine
T4 sequence (whole entry): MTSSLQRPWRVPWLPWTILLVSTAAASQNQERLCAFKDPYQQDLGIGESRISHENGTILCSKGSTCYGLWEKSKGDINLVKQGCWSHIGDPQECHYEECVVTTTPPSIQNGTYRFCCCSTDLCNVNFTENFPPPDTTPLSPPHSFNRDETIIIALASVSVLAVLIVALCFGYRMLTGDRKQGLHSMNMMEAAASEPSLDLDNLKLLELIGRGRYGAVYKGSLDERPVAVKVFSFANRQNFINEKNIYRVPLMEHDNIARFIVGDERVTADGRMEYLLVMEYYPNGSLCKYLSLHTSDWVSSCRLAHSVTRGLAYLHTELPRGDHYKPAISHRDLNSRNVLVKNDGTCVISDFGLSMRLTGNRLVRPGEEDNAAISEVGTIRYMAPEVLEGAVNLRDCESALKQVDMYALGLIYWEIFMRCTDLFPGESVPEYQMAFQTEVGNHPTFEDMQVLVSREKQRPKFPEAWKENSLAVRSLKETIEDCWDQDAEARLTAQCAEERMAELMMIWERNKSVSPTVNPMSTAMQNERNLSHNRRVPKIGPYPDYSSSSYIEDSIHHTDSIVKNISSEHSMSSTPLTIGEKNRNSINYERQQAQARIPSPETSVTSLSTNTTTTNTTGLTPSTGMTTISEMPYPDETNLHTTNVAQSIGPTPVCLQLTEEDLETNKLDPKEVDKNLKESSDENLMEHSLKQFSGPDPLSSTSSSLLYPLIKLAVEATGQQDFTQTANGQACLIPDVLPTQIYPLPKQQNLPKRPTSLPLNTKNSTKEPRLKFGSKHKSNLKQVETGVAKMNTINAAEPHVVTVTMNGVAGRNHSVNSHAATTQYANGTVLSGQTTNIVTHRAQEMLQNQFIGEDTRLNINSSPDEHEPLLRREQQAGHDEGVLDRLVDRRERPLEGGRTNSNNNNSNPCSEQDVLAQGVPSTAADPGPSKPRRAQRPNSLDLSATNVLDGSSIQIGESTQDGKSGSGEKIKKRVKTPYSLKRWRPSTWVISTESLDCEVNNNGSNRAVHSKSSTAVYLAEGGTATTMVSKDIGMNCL

[7] = target: Mitogen-activated protein kinase 8 (Homo sapiens) (UniProt P45983); experiment: Inhibition of JNK1 (unknown origin) assessed as residual activity at 1 uM by Kinomescan assay relative to staurosporine
Sequence of Mitogen-activated protein kinase 8 (Homo sapiens) (P45983 whole entry): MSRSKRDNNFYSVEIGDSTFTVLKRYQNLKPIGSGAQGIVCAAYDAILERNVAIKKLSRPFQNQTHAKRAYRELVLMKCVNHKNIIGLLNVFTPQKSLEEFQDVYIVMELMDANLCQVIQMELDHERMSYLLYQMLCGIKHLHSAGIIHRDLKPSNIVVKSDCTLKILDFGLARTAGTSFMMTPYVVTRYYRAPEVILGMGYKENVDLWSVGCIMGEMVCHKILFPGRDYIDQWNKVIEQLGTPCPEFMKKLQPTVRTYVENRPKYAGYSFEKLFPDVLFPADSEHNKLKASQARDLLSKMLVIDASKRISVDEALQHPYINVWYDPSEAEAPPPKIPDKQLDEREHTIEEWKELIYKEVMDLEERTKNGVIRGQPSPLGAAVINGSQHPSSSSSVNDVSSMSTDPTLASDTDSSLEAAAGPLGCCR

[8] = target: Serine/threonine-protein kinase RIO2 (Homo sapiens) (UniProt Q9BVS4); experiment: Inhibition of RIOK2 (unknown origin) assessed as residual activity at 1 uM by Kinomescan assay relative to staurosporine
Sequence of Serine/threonine-protein kinase RIO2 (Homo sapiens) (Q9BVS4 whole entry, looked up): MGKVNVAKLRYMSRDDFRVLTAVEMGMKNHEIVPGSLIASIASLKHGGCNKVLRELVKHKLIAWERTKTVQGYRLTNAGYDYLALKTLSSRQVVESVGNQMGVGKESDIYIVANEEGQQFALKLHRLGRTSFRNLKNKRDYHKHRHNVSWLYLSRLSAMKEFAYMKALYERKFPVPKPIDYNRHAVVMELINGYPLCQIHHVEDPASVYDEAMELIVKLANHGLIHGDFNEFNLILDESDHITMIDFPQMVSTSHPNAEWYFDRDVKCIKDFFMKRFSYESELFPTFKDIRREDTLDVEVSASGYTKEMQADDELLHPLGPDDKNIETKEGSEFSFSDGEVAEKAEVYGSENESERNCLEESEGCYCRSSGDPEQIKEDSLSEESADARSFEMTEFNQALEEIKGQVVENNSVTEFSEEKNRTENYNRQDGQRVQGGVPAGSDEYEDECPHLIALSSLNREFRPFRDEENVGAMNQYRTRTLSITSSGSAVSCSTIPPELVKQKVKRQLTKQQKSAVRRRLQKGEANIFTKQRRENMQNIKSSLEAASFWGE

O=C1NCCc2ccc(cc2)Nc2nccc(n2)Nc2cc1[nH]n2
IC50 [1]: 2300 nM | ΔTm [2]: 3.3 °C | inhibition [3]: 71% | inhibition [4]: 23% | inhibition [5]: 26% | Activity [6]: 8.3% | Activity [7]: 27% | Activity [8]: 27%
